Measured values from ChEMBL document CHEMBL1275350, “First in class, potent, and orally bioavailable NADPH oxidase isoform 4 (Nox4) inhibitors for the treatment of idiopathic pulmonary fibrosis” (J Med Chem, 2010).

Key:
NADPH oxidase 4 = biological target: T1, NADPH oxidase 4 (Homo sapiens, UniProt Q9NPH5); experiment: Inhibition of human NOX4 overexpressed in T-REx-293 cell membrane assessed as ROS production by cell free assay in presence of NADPH; conditions: in the assay text read “T-REx-293 cell membrane” for “human PMN cell membrane”
T1 sequence (Q9NPH5 whole entry): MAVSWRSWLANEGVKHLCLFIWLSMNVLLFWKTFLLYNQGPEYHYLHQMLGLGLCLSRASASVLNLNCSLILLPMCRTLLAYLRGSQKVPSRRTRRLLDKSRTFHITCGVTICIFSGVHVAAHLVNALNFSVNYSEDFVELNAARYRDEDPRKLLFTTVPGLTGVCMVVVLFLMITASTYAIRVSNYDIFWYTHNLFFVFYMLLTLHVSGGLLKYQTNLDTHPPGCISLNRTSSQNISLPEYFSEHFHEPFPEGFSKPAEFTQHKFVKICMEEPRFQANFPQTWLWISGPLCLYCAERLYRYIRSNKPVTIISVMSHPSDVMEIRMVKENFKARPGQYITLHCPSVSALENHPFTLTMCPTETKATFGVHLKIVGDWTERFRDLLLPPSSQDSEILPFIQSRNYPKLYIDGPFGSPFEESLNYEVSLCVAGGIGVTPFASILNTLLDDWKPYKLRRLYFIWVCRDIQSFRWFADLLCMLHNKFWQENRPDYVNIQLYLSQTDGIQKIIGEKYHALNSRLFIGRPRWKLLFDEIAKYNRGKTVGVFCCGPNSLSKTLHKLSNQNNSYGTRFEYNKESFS
In short: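 hNOX4 T-REx-293 cells induced with tetracycline (1 μg/mL, 24 h), sonicated in sucrose/NaCl/EGTA PBS buffer pH 7.4, membranes taken from a sucrose gradient. NADPH-triggered ROS measured by Amplex Red/HRP in PBS, with compound at 1 nM–100 μM, 20 min at 37 °C. Ki by Cheng-Prusoff from ≥3 triplicate experiments.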

[1] = Intrinsic clearance in Sprague-Dawley rat liver microsomes assessed per mg of protein at 0.5 uM; format: ADME, Microsome
In short: (§1)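 Phase I stability assay in pooled liver microsomes (human: male and female; rat: male Sprague-Dawley). Microsomes at 0.5 mg/mL final in 0.1 M phosphate pH 7.4. Compound 0.5 μM final, 0.25% DMSO. Preincubated at 37 °C, reaction started with 1 mM NADPH. Sampled at 0, 5, 15, 30 and 45 min, with a 45 min minus-NADPH control. Methanol quench with internal standard, LC/MS-MS, intrinsic clearance calculated.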

[2] = Volume of distribution at steady state in Sprague-Dawley rat at 5 mg/kg, iv; format: ADME, organism-based; parameters: dose 5 mg/kg, route intravenous; conditions: in vivo, read-out: Vdss
In short: (§2)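 Parallel design in male rats, three per group. Group 1: 5 mg/kg iv in EDPW (10% EtOH, 10% DMA, 30% PG, 50% water). Group 2: 10 mg/kg oral in aqueous 0.5% CMC with 0.25% Tween 20. Carotid cannula blood drawn up to 24 h. Plasma measured by LC/MS/MS (LLOQ 1.00 ng/mL), noncompartmental analysis.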

[3] = AUC (infinity) in Sprague-Dawley rat at 5 mg/kg, iv; format: ADME, organism-based; parameters: time infinity, dose 5 mg/kg, route intravenous; conditions: plasma
In short: (§3)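 Parallel design with six male rats: three given 5 mg/kg iv in EDPW (10% EtOH, 10% DMA, 30% PG, 50% water), three given 10 mg/kg orally in aqueous 0.5% CMC with 0.25% Tween 20. Carotid cannula blood sampled up to 24 h. Plasma levels by LC/MS/MS (LLOQ 1.00 ng/mL). Noncompartmental analysis.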

[4] = Permeability across human Caco-2 cell membrane at 10 uM after 2 hrs; format: ADME, cell-based
In short: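 Caco-2 monolayers grown 20 days in DMEM, used when TEER >800 Ω·cm2. Dosed at 10 μM final in HBSS pH 6.5 with 1% DMSO, apical-to-basolateral and basolateral-to-apical. Incubated 2 h at 37 °C, both compartments sampled, LC-MS/MS with five-point calibration. Papp = (dQ/dt)/(C0A).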

[5] = Cmax in Sprague-Dawley rat at 5 mg/kg, iv; format: ADME, organism-based; parameters: dose 5 mg/kg, route intravenous; conditions: in vivo; in short: as §3
[6] = Clearance in Sprague-Dawley rat at 5 mg/kg, iv; format: ADME, organism-based; parameters: dose 5 mg/kg, route intravenous; conditions: in vivo; in short: as §3
[7] = Clearance in Sprague-Dawley rat at 10 mg/kg, po; format: ADME, organism-based; parameters: dose 10 mg/kg, route oral; conditions: in vivo; in short: as §3
[8] = Oral bioavailability in Sprague-Dawley rat at 10 mg/kg; format: ADME, organism-based; conditions: in vivo; in short: as §2
[9] = Intrinsic clearance in human liver microsomes assessed as per mg of protein at 0.5 uM; format: ADME, Microsome; in short: as §1
[10] = Cmax in Sprague-Dawley rat at 10 mg/kg, po; format: ADME, organism-based; parameters: dose 10 mg/kg, route oral; conditions: in vivo; in short: as §3
[11] = AUC (infinity) in Sprague-Dawley rat at 10 mg/kg, po; format: ADME, organism-based; parameters: time infinity, dose 10 mg/kg, route oral; conditions: plasma; in short: as §3
[12] = Half life in Sprague-Dawley rat at 5 mg/kg, iv; format: ADME, organism-based; parameters: dose 5 mg/kg, route intravenous; conditions: in vivo; in short: as §3
[13] = Half life in Sprague-Dawley rat at 10 mg/kg, po; format: ADME, organism-based; parameters: dose 10 mg/kg, route oral; conditions: in vivo; in short: as §3
[14] = Tmax in Sprague-Dawley rat at 10 mg/kg, po; format: ADME, organism-based; parameters: dose 10 mg/kg, route oral; conditions: in vivo; in short: as §2

SMILES: Cc1c2c(=O)n(-c3ccccc3Cl)[nH]c2cc(=O)n1Cc1ccc(S(N)(=O)=O)cc1
- Ki (NADPH oxidase 4): 259 nM

SMILES: Cc1c2c(=O)n(-c3cccc(Cl)c3)[nH]c2cc(=O)n1C
- microsomal CLint at 0.5 µM [1]: 163 µL/min/mg
- Ki (NADPH oxidase 4): 340 nM

SMILES: Cc1c2c(=O)n(-c3ccc(F)cc3Cl)[nH]c2cc(=O)n1C
- Ki (NADPH oxidase 4): 213 nM

SMILES: Cc1c2c(=O)n(-c3nc4ccccc4s3)[nH]c2cc(=O)n1CCc1c[nH]cn1
- Ki (NADPH oxidase 4): 4730 nM

SMILES: Cn1c(COc2ccc(F)cc2)c2c(=O)n(-c3ccccc3Cl)[nH]c2cc1=O
- Vd [2]: 0.8 L/kg
- AUC(0-inf) [3]: 6530 ng·h/mL
- Papp at 2 h, 10 µM [4]: 35.5 ×10⁻⁶ cm/s
- microsomal CLint at 0.5 µM [1]: 125 µL/min/mg
- Cmax [5]: 30400 ng/mL
- clearance [6]: 12.8 mL/min/kg
- CL/F [7]: 48.7 mL/min/kg
- bioavailability [8]: 28%
- microsomal CLint at 0.5 µM [9]: 49.3 µL/min/mg
- Cmax [10]: 558 ng/mL
- AUC(0-inf) [11]: 3630 ng·h/mL
- Ki (NADPH oxidase 4): 114 nM
- half-life [12]: 3.47 h
- half-life [13]: 3.03 h
- Tmax [14]: 1.17 h

SMILES: Cc1c2c(=O)n(-c3ccc(F)cc3)[nH]c2cc(=O)n1Cc1ccccc1
- Ki (NADPH oxidase 4): 878 nM

SMILES: Cc1c2c(=O)n(-c3nc4ccccc4s3)n(Cc3ccccc3)c2cc(=O)n1CC1CCCO1 (stereo unspecified)
- Ki (NADPH oxidase 4): > 30000 nM

SMILES: Cc1c2c(=O)n(-c3cccc(C#N)c3)[nH]c2cc(=O)n1C
- Ki (NADPH oxidase 4): 293 nM

SMILES: Cc1c2c(=O)n(-c3nc4ccccc4s3)n(Cc3ccccn3)c2cc(=O)n1CC1CCOC1 (stereo unspecified)
- Ki (NADPH oxidase 4): > 30000 nM

SMILES: CC(=O)n1c2cc(=O)n(Cc3cccnc3)c(C)c2c(=O)n1-c1ccccc1
- Ki (NADPH oxidase 4): 409 nM

SMILES: Cc1c2c(=O)n(-c3ccccc3Cl)[nH]c2cc(=O)n1Cc1cccc(N2CCOCC2)n1
- microsomal CLint at 0.5 µM [1]: 71.6 µL/min/mg
- Ki (NADPH oxidase 4): 236 nM

SMILES: Cc1ccccc1-n1[nH]c2cc(=O)n(Cc3ccccn3)c(C)c2c1=O
- Ki (NADPH oxidase 4): 173 nM

SMILES: CCOCCCn1c(C)c2c(=O)n(-c3ccccc3Cl)n(Cc3ccccn3)c2cc1=O
- Ki (NADPH oxidase 4): > 30000 nM

SMILES: Cc1c2c(=O)n(-c3ccccc3Cl)[nH]c2cc(=O)n1Cc1ccc(CN2CCN(C)CC2)cc1
- Ki (NADPH oxidase 4): 515 nM

SMILES: Cc1c2c(=O)n(-c3ccccc3Cl)[nH]c2cc(=O)n1NC(=O)COc1ccc(F)cc1
- Ki (NADPH oxidase 4): 218 nM

SMILES: Cc1c2c(=O)n(-c3ccccc3Cl)[nH]c2cc(=O)n1CC#Cc1ccccc1
- microsomal CLint at 0.5 µM [1]: 178 µL/min/mg
- Ki (NADPH oxidase 4): 158 nM

SMILES: Cn1c(COCc2ccccc2Cl)c2c(=O)n(-c3ccccc3Cl)[nH]c2cc1=O
- Papp at 2 h, 10 µM [4]: 62.6 ×10⁻⁶ cm/s
- microsomal CLint at 0.5 µM [1]: 210 µL/min/mg
- microsomal CLint at 0.5 µM [9]: 212 µL/min/mg
- Ki (NADPH oxidase 4): 82 nM

SMILES: Cc1c2c(=O)n(-c3ccccc3Cl)[nH]c2cc(=O)n1CC1CCCCC1
- Ki (NADPH oxidase 4): 520 nM

SMILES: COCCn1c(COc2ccc(F)cc2)c2c(=O)n(CCN3CCOCC3)[nH]c2cc1=O
- Vd [2]: 2.95 L/kg
- AUC(0-inf) [3]: 822 ng·h/mL
- Papp at 2 h, 10 µM [4]: 1.4 ×10⁻⁶ cm/s
- microsomal CLint at 0.5 µM [1]: 45.3 µL/min/mg
- Cmax [5]: 4640 ng/mL
- clearance [6]: 109 mL/min/kg
- CL/F [7]: 1610 mL/min/kg
- bioavailability [8]: 6%
- microsomal CLint at 0.5 µM [9]: 45.1 µL/min/mg
- Cmax [10]: 132 ng/mL
- AUC(0-inf) [11]: 109 ng·h/mL
- Ki (NADPH oxidase 4): 153 nM
- half-life [13]: 2.35 h
- Tmax [14]: 0.25 h

SMILES: Cc1c2c(=O)n(-c3ccccc3Cl)[nH]c2cc(=O)n1CCCC(=O)N1CCN(C)CC1
- Ki (NADPH oxidase 4): 428 nM

SMILES: Cc1c2c(=O)n(CCOc3ccc(Cl)cc3)[nH]c2cc(=O)n1Cc1ccccn1
- Ki (NADPH oxidase 4): 326 nM

SMILES: Cc1c2c(=O)n(-c3ccccc3)[nH]c2cc(=O)n1Cc1ccc2c(c1)OCO2
- Ki (NADPH oxidase 4): 5440 nM

SMILES: Cc1c2c(=O)n(-c3ccccc3F)[nH]c2cc(=O)n1C
- Ki (NADPH oxidase 4): 308 nM

SMILES: Cc1c2c(=O)n(Cc3ccccc3)[nH]c2cc(=O)n1Cc1ccccn1
- Ki (NADPH oxidase 4): 463 nM

SMILES: Cc1c2c(=O)n(-c3nc4ccccc4s3)[nH]c2cc(=O)n1N1CCOCC1
- Ki (NADPH oxidase 4): 1210 nM

SMILES: CN(Cc1c2c(=O)n(-c3ccccc3Cl)[nH]c2cc(=O)n1CCc1ccccn1)c1ccccc1
- Ki (NADPH oxidase 4): 172 nM

SMILES: Cc1c2c(=O)n(Cc3ccc(Cl)cc3)[nH]c2cc(=O)n1Cc1ccccn1
- Ki (NADPH oxidase 4): 259 nM

SMILES: Cc1c2c(=O)n(-c3nc4ccccc4s3)[nH]c2cc(=O)n1CCc1c[nH]c2ccccc12
- Ki (NADPH oxidase 4): 1840 nM
